Several values for one entry are separate records, joined by “and”; a condition that tells them apart may be missing. Equal values may be shown once. Entries after “also recorded” stand apart in the source; their conditions may differ. Bridge positions count the residues as written; N and C are the ends. Square brackets hold non-standard residues; d marks the D form. Peptide text beside a SMILES is read from it.
Tests used:
[1] = tested on: B16/F1 melanoma-bearing C57 mice; test: Melanoma imaging by small animal SPECT/CT; type: in vivo, mouse; conditions: 2 h post-injection of 7.4 MBq via tail vein
[2] = tested on: B16/F1 melanoma-bearing C57 mice; test: Biodistribution in B16/F1 melanoma-bearing C57 mice; type: in vivo, mouse
Summary of the method: (§1)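 Female C57 mice bore subcutaneous right-flank tumours from 1×10^6 B16/F1 cells (~0.2 g at 10 days). Radiopeptide, 0.037 MBq in pH 7.4 saline, went in via tail vein. Groups of 4 were killed at 0.5, 2, 4 and 24 h; tumours and organs were weighed and gamma-counted. Blood was taken as 6.5% body weight. Blockade: co-injected 10 µg (6.1 nmol) unlabeled NDP-MSH, 2 h. Results as %ID/g or %ID, mean ± SD, n=4.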

[3] = as above; type: in vivo, mouse; conditions: female, C57, mouse, iv, 0.037 MBq, total radioactivity
Summary of the method: as §1

[4] = tested on: B16/F1 melanoma-bearing C57 mice; test: Urinary metabolites by radio-HPLC; type: in vivo, mouse; conditions: urine at 2 h post-injection of ~3.7 MBq via tail vein
[5] = tested on: B16/F1 melanoma cells; test: Cellular internalization; type: cell-based, murine; conditions: after 20 min of incubation at 25 °C, acid wash pH 4.5, n=3
Summary of the method: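 Cells at 2.5×10^5/well were grown overnight at 37 °C and washed with binding medium (MEM, 25 mM HEPES pH 7.4, 0.2% BSA, 0.3 mM 1,10-phenanthroline). They were incubated at 25 °C with ~200,000 cpm HPLC-purified radiopeptide for 20–120 min (n=3). Membrane-bound activity was stripped with 40 mM sodium acetate pH 4.5/0.9% NaCl/0.2% BSA. Cells were lysed in 1 N NaOH for 5 min; both fractions were gamma-counted.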

[6] = tested on: B16/F1 melanoma-bearing C57 mice; test: Effect of L-lysine co-injection on renal and tumor uptake; type: in vivo, mouse; conditions: 2 h post-injection, 15 mg L-lysine
Summary of the method: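 Groups of 4 tumour-bearing C57 mice received 0.037 MBq radiopeptide mixed with 15 mg L-lysine via injection. Mice were killed at 2 h, and tumours and organs were weighed and gamma-counted. Uptake with versus without L-lysine was compared by unpaired Student's t-test, significance p<0.05.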

[7] = tested on: B16/F1 melanoma cells; test: Cellular efflux; type: cell-based, murine; conditions: loaded 2 h at 25 °C, then 2 h of incubation in the culture medium
Summary of the method: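 B16/F1 cells were seeded at 2.5×10^5/well and grown overnight at 37 °C. They were loaded with radiopeptide for 2 h at 25 °C and rinsed twice with ice-cold PBS. Release into culture medium was then monitored. At 20, 40, 60, 90 and 120 min, surface-bound and intracellular radioactivity were collected separately and gamma-counted.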

## CC(C)[C@H](NC(=O)[C@@H]1CCCN1C(=O)[C@H](CCCNC(=N)N)NC(=O)[C@H](CS)NC(=O)[C@H](Cc1c[nH]c2ccccc12)NC(=O)[C@H](CCCNC(=N)N)NC(=O)[C@@H](Cc1ccccc1)NC(=O)[C@H](Cc1c[nH]cn1)NC(=O)[C@H](CCC(=O)O)NC(=O)[C@H](CS)NC(=O)[C@H](CS)NC(=O)[C@H](CCCCN)NC(=O)[C@@H]1CC(=O)N[C@@H](CCCNC(=N)N)C(=O)N[C@@H]([C@@H](C)O)C(=O)N[C@@H](CC(=O)O)C(=O)N[C@H](Cc2ccc(O)cc2)C(=O)N1)C(N)=O [^99mTc-RTD-Lys-(Arg^11)CCMSH, metal not drawn] (RTD[dY]DKCCEH[dF]RWCRPV-NH2; lactam N-5)
[1]
  Visualization of flank B16/F1 melanoma lesions by SPECT/CT: clearly visualized
[2]; 0.5 h post-injection
  Uptake ratio Tumor/Blood: 0.91
[2]; 2 h post-injection, NDP blockade
  Uptake ratio Tumor/Blood: 5.70
[3]; blood
  tissue uptake at 0.5 h: 15.9 ± 3.97 %ID/g
  tissue uptake at 2 h: 0.44 ± 0.13 %ID/g
  tissue uptake at 4 h: 0.55 ± 0.41 %ID/g
  tissue uptake at 24 h: 0.4 ± 0.21 %ID/g
[3]; bone
  tissue uptake at 0.5 h: 1.66 ± 0.1 %ID/g
  tissue uptake at 2 h: 0.46 ± 0.11 %ID/g
  tissue uptake at 4 h: 0.39 ± 0.12 %ID/g
  tissue uptake at 24 h: 0.23 ± 0.09 %ID/g
[3]; brain
  tissue uptake at 0.5 h: 0.14 ± 0.04 %ID/g
  tissue uptake at 2 h: 0.03 ± 0.01 %ID/g
  tissue uptake at 4 h: 0.02 ± 0.01 %ID/g
  tissue uptake at 24 h: 0.03 ± 0.01 %ID/g
[3]; heart
  tissue uptake at 0.5 h: 1.86 ± 0.21 %ID/g
  tissue uptake at 2 h: 0.29 ± 0.08 %ID/g
  tissue uptake at 4 h: 0.19 ± 0.05 %ID/g
  tissue uptake at 24 h: 0.12 ± 0.02 %ID/g
[3]; intestines
  tissue uptake dose at 0.5 h: 1.73 ± 0.17 %ID
  tissue uptake dose at 2 h: 0.84 ± 0.2 %ID
  tissue uptake dose at 4 h: 0.72 ± 0.18 %ID
  tissue uptake dose at 24 h: 0.48 ± 0.13 %ID
[3]; kidneys
  tissue uptake at 0.5 h: 145 ± 24.6 %ID/g
  tissue uptake at 2 h: 135 ± 23.6 %ID/g
  tissue uptake at 4 h: 106 ± 27.7 %ID/g
  tissue uptake at 24 h: 46.8 ± 14.8 %ID/g
[3]; liver
  tissue uptake at 0.5 h: 2.09 ± 0.04 %ID/g
  tissue uptake at 2 h: 1.62 ± 0.14 %ID/g
  tissue uptake at 4 h: 2.01 ± 0.39 %ID/g
  tissue uptake at 24 h: 1.03 ± 0.1 %ID/g
[3]; lung
  tissue uptake at 0.5 h: 4.27 ± 0.27 %ID/g
  tissue uptake at 2 h: 0.51 ± 0.37 %ID/g
  tissue uptake at 4 h: 0.39 ± 0.24 %ID/g
  tissue uptake at 24 h: 0.23 ± 0.04 %ID/g
[3]; muscle
  tissue uptake at 0.5 h: 0.8 ± 0.38 %ID/g
  tissue uptake at 2 h: 0.15 ± 0.05 %ID/g
  tissue uptake at 4 h: 0.07 ± 0.02 %ID/g
  tissue uptake at 24 h: 0.52 ± 0.1 %ID/g
[3]; pancreas
  tissue uptake at 0.5 h: 0.83 ± 0.4 %ID/g
  tissue uptake at 2 h: 0.11 ± 0.04 %ID/g
  tissue uptake at 4 h: 0.09 ± 0.05 %ID/g
  tissue uptake at 24 h: 0.13 ± 0.07 %ID/g
[3]; skin
  tissue uptake at 0.5 h: 3.99 ± 0.42 %ID/g
  tissue uptake at 2 h: 0.5 ± 0.19 %ID/g
  tissue uptake at 4 h: 0.27 ± 0.13 %ID/g
  tissue uptake at 24 h: 1.01 ± 0.31 %ID/g
[3]; spleen
  tissue uptake at 0.5 h: 1.04 ± 0.33 %ID/g
  tissue uptake at 2 h: 0.48 ± 0.2 %ID/g
  tissue uptake at 4 h: 0.47 ± 0.18 %ID/g
  tissue uptake at 24 h: 0.19 ± 0.13 %ID/g
[3]; stomach
  tissue uptake at 0.5 h: 1.87 ± 0.21 %ID/g
  tissue uptake at 2 h: 0.67 ± 0.16 %ID/g
  tissue uptake at 4 h: 0.7 ± 0.23 %ID/g
  tissue uptake at 24 h: 0.21 ± 0.04 %ID/g
[3]; tumor / blood
  tissue to tissue ratio at 2 h: 42.7
  tissue to tissue ratio at 4 h: 25.2
  tissue to tissue ratio at 24 h: 14.6
[3]; tumor / kidneys
  tissue to tissue ratio at 0.5 h: 0.1
  tissue to tissue ratio at 2 h: 0.14
  tissue to tissue ratio at 4 h: 0.13
  tissue to tissue ratio at 24 h: 0.12
[3]; tumor / lung
  tissue to tissue ratio at 0.5 h: 3.41
  tissue to tissue ratio at 2 h: 36.8
  tissue to tissue ratio at 4 h: 35.5
  tissue to tissue ratio at 24 h: 25.4
[3]; tumor
  tissue uptake at 0.5 h: 14.6 ± 5.31 %ID/g
  tissue uptake at 2 h: 18.8 ± 5.13 %ID/g
  tissue uptake at 4 h: 13.8 ± 3.1 %ID/g
  tissue uptake at 24 h: 5.84 ± 0.5 %ID/g
[3]; tumor/liver
  tissue to tissue ratio at 0.5 h: 6.97
  tissue to tissue ratio at 2 h: 11.6
  tissue to tissue ratio at 4 h: 6.89
  tissue to tissue ratio at 24 h: 5.67
[3]; tumor/muscle
  tissue to tissue ratio at 0.5 h: 18.2
  tissue to tissue ratio at 2 h: 125
  tissue to tissue ratio at 4 h: 198
  tissue to tissue ratio at 24 h: 11.2
[3]; urine
  dose excreted at 0.5 h: 28.6 ± 8.85%
  dose excreted at 2 h: 54.8 ± 5.65%
  dose excreted at 4 h: 61.2 ± 5.56%
  dose excreted at 24 h: 82.2 ± 4.69%
[4]
  Remained intact in the urine: Approximately 70%
  Transformed to a more hydrophobic compound in the urine: 30%
[5]
  Activity internalized in the cells: Approximately 71%
[6]; versus without L-lysine
  Reduction of renal uptake by L-lysine co-injection: 55% and 40–50%
[6]; p>0.05
  Effect of L-lysine co-injection on tumor uptake: didn't affect the tumor uptake; also recorded: without affecting their tumor uptake
[7]
  Activity remained inside the cells (cellular efflux): 75%
